Screening results from PubChem BioAssay.
An excerpt weighted towards active compounds, which were near 2.3% of everything screened.
ABCB1 block: inhibitors of human ABCB1 transporter, ABCG2 counter-screen | CCRF-Adr cells, JC-1 efflux, flow cytometry | inhibition, % at 6.6 µM | 190,000 compounds, 0.067% hits; in the data active = inhibition above about 40%;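 also: higher value means more JC-1 retained so stronger ABCB1 efflux block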
MEKK3 PB1 HTS: raises or lowers MEK5 binding to the human MEKK3 PB1 domain; Q99759; bead-based flow cytometry, Alexa488-MEK5 binding to MEKK3; actives lie on both sides; 0 = blocked by unlabeled MEK5, 100 = vehicle; binding response (% of control), % at 10 µM; 290,000 compounds, 1.4% hits;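 active = binding response more than 3 SD above or below the average of its plate-row segment, actives on both sides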;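 also: Alexa488 bead fluorescence after subtracting the streptavidin-only scavenger bead signal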
ABCG2 block: blocks JC-1 efflux by human ABCG2 transporter | IgMXP3 cells, flow cytometry | inhibition, % at 6.6 µM | 190,000 compounds, 0.1% hits | AID 1325;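 active = inhibition above 80%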
Target sequence (Q9UNQ0 whole entry, looked up): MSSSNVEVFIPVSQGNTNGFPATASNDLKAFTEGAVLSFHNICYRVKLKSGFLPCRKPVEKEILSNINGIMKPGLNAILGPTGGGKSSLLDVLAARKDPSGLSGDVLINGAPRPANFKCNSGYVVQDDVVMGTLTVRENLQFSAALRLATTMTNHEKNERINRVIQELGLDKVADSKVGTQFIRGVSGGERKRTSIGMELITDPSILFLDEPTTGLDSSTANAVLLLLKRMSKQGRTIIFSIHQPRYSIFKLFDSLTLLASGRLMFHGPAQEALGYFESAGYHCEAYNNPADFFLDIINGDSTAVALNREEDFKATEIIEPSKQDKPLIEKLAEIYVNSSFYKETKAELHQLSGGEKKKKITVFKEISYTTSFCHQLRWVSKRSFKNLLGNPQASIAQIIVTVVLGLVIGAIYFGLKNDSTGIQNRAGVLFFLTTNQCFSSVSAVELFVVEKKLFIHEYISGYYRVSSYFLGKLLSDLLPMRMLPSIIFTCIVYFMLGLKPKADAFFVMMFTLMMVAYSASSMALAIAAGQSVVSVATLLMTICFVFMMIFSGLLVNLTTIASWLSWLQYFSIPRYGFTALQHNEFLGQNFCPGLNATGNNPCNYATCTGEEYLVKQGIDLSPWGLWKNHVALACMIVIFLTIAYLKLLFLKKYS
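material = IgMXP3 (ABCG2) plus far-red-tagged CCRF-Adr (ABCB1) cells | amount = 3 million cells/mL, equal mix of both lines | also added = JC-1 transporter substrate | dosing = one concentration, 6.6 µM final | schedule = 10 min at 25 °C | measured by = flow cytometric JC-1 green MFI at 530 nm | read-out basis = percent efflux inhibition, scaled nicardipine 100% to DMSO 0%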
MEKK2 WT-MEK5: raises or lowers MEK5 binding to wildtype human MEKK2 PB1 domain | Q9Y2U5 | bead flow cytometry, Alexa488-MEK5 binding to MEKK2 WT; actives lie on both sides | binding response (% of control), % at 10 µM | 290,000 compounds, 1.1% hits | AID 1531; in the data active = binding response below about 67% or above about 130%
MEKK2 mut-MEK5: signal of MEK5 binding to mutant human MEKK2 PB1 domain; bead flow cytometry, Alexa488-MEK5 binding to MEKK2 mutant; percent response, % at 10 µM; 290,000 compounds, 0.35% hits; in the data active = percent response above about 24%, passing the limit was not always enough
MEKK2wt confirm: raises or lowers MEK5 binding to wildtype human MEKK2, retest; shares compounds with MEKK3 PB1 HTS; bead flow cytometry, Alexa488-MEK5 binding to MEKK2 WT; actives lie on both sides; binding response (% of control), % at 10 µM; 5,900 compounds, 2.4% hits; AID 1892; in the data active = binding response below about 16% or above about 210%; inactive = in between
MEKK2mut confirm: signal of MEK5 binding to mutant human MEKK2, retest. shares compounds with MEKK3 PB1 HTS. bead flow cytometry, Alexa488-MEK5 binding to MEKK2 mutant. percent response, % at 10 µM. 5,900 compounds, 2% hits. AID 1893; in the data active = percent response mostly above about 71%, no sharp cut-off; inactive = mostly below about 38%;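 also: higher means compound restores mutant binding toward wildtype level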
MEKK3 confirm: MEKK3-MEK5 PB1 inhibition, single concentration confirmation; bead flow cytometry, Alexa488-MEK5 binding to MEKK3; stronger effect = lower value; binding response (% of control), % at 10 µM; 5,900 compounds, 1.8% hits; AID 1894; shares compounds with MEKK3 PB1 HTS;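 active = binding response below 72% of control, or above a set upper limit, though filed actives all read lower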
Numbers stand for hits; n = inactive; x = no result shown; ! = not active in a repeat; [ ] = dose if it differs, or a comment.

SMILES | ABCB1 block | MEKK3 PB1 HTS | ABCG2 block | MEKK2 WT-MEK5 | MEKK2 mut-MEK5 | MEKK2wt confirm | MEKK2mut confirm | MEKK3 confirm
C=CCOc1ccccc1CN(CCc1ccccc1)C(=O)c1cccc(S(C)(=O)=O)c1 | x | n | x | n | n | x | x | x
CC(=O)OCC(=O)[C@@]1(O)[C@H](C)C[C@H]2[C@@H]3CCC4=CC(=O)C=C[C@]4(C)[C@@]3(F)[C@@H](O)C[C@@]21C | n | n | n | n | n | x | x | x
O=C(/C(=C/c1ccc(Cl)cc1)c1nc2ccccc2[nH]1)c1cccs1 | n | n | n | n | n | x | x | x
CC(C)C/C=C1\CCc2c([nH]c3ccccc23)C1=O | n | n | n | n | n | x | x | x
CCCCCCCCCCn1c2c(c(=N)c3c1CCC3)CCC2 | n | n | n | 140 | n | n | n | n
COc1ccccc1NC(=S)NC(NC(=O)c1ccco1)C(Cl)(Cl)Cl (configuration not stated) | n | 129 | n | n | n | n | n | n
O=C(c1cccc(Cl)c1)N1CCC(=O)N(C(CO)Cc2ccccc2)CC1 (configuration not stated) | x | n | x | n | n | x | x | x
CCOC(=O)N1CCN(S(=O)(=O)c2ccc(C(=O)N(CCN(CC)CC)c3nc4ccc(C)cc4s3)cc2)CC1 | x | n | x | n | n | x | x | x
COc1cccc(C(=O)NCCC(=O)NCc2cc(=O)n(C)c(=O)n2C)c1 | x | n | x | n | n | x | x | x
Cc1[nH]n(-c2ccc([N+](=O)[O-])cc2)c(=O)c1C=NCCc1ccc(S(N)(=O)=O)cc1 | n | n | n | n | n | x | x | x
O=C(C[n+]1cc(-c2ccc(Cl)c(Cl)c2)n2c1CCC2)OCc1ccccc1 | n | 155 | n | n | n | n | n | n
CCOc1ccc(NC(=O)COc2nsnc2N2CCCCC2)cc1 | n | n | n | n | n | x | x | x
Cc1ccc(CCN2CC(C(=O)NCCCN3CCC(C)CC3)CC2=O)cc1 (configuration not stated) | x | n | x | n | n | x | x | x
CC1(c2nnc(-c3ccncc3)o2)CC(c2ccccc2)=NO1 (configuration not stated) | x | n | x | n | n | x | x | x
CCC1(C)OC(=O)N(CCCn2ccnc2C)C1(C)O (configuration not stated) | n | 123.0 | n | n | n | n | n | n
COc1cc(C(=O)Nc2ccc3c(c2)Cc2ccccc2-3)cc(OC)c1OC | n | 135 | n | n | n | n | n | n
CCCCCc1cc(=O)oc2c(C(CCN3CCCCC3)c3ccc(OC)cc3)c(OC)cc(OC)c12 (configuration not stated) | x | n | x | 164 | 67 | 208 | n | n
Cc1ccc2c(c1)C1NC(=S)NC(C)(O2)C1C(=O)Nc1ccc(Cl)cc1 (configuration not stated) | n | 146 | n | n | n | n | n | n
Cc1c(C(=O)N/N=C/c2ccc(O)c(Br)c2)sc(N)c1C#N | n | 132 | n | n | n | n | n | n
COc1ccc(OC)c(C2C=C(c3ccc(C)c(C)c3)Nc3nnnn32)c1 (configuration not stated) | n | 1.0[inhibitor] | n | 0.0[inhibitor] | n | n | n | n
CCN(CC)c1ccc(C=C2C(=O)OC(c3ccccc3)OC2=O)cc1 (configuration not stated) | n | n | n | n | n | x | x | x
COC(=O)c1ccc(C2C(Oc3ccc(OC)cc3)C(=O)N2CCc2ccc(OC)c(OC)c2)cc1 (configuration not stated) | n | 157 | n | n | n | n | n | n
CC(=O)c1ccc(OCCn2c(SCC(=O)O)nc3ccccc32)cc1 | x | n | x | n | n | x | x | x
Cn1c(=O)c(/C=C/c2ccc(F)cc2)nc2ccccc21 | n | n | n | 55[inhibitor] | n | n | n | n
O=C(Nc1ccnn1C1CCN(Cc2ccc(OC(F)F)cc2)CC1)C1CCCC1 | x | n | x | 135 | n | n | n | n
SMILES | ABCB1 block | MEKK3 PB1 HTS | ABCG2 block | MEKK2 WT-MEK5 | MEKK2 mut-MEK5 | MEKK2wt confirm | MEKK2mut confirm | MEKK3 confirm
CCC(C)c1ccccc1NC(=O)COC(=O)c1ccc(N2CCCC2)c([N+](=O)[O-])c1 (configuration not stated) | n | 132 | n | n | n | n | n | n
CSc1ccc(CN(C)CC(=O)Nc2ccccc2Br)cc1 | n | 132 | n | n | n | n | n | n
O=C(OCc1cnc(Cl)s1)c1cccc(Cl)c1 | n | n | n | n | n | x | x | x
COc1ccccc1CNc1nc(-c2cc(C)n(C)c2C)cs1 | n | n | n | -7.0[inhibitor] | n | n | n | n
COc1cc(OC)cc(C(=O)N2CCN(Cc3ccc4c(c3)OCO4)CC2)c1 | x | n | x | n | n | x | x | x
O=C(N/N=C/c1c[nH]c2ccccc12)c1cc(-c2ccc(-c3ccccc3)cc2)n[nH]1 | n | n | n | n | n | x | x | x
CN(C)CCN(C(=O)c1ccc2ccccc2c1)c1nc2cc3c(cc2s1)OCCO3 | x | n | x | n | n | x | x | x
CC(Sc1nc2ccccc2s1)C(=O)Nc1ccc2c(c1)OCO2 (configuration not stated) | n | n | n | n | n | x | x | x
COc1ccc(S(=O)(=O)N(Cc2ccc(OC)c(OC)c2)Cc2ccco2)cc1 | n | n | n | n | n | x | x | x
O=C(OCc1nnc(-c2ccc(Cl)cc2)o1)c1ccncc1 | n | n | n | n | n | x | x | x
O=c1[nH]n2c(=O)c3c([nH]c2c1N=Nc1cccc(Cl)c1)CCCC3 | n | 48[inhibitor] | n | n | n | n | n | n
NS(=O)(=O)c1ccc(CCNCc2cc(Br)ccc2OCc2ccccc2)cc1 | n | n | n | 145 | n | n | n | n
O=[N+]([O-])c1ccc(-c2ccc(/C=N/Nc3nc(N4CCCCC4)nc(N4CCCCC4)n3)o2)cc1 | n | n | n | n | 99 | n | n | n
COc1cc(C(CCN2CCCC(C)C2)c2c(OC)cc(OC)c3c(-c4ccccc4)cc(=O)oc23)cc(OC)c1OC (configuration not stated) | x | n | x | 138 | n | n | n | n
CCCCCCCCCCCCCCCC[n+]1cccc(C(=O)N(CC)CC)c1 | n | n | n | n | n | x | x | x
COC/C=C/C1=CC2=CC(=O)C(C)(OC(=O)c3cnc4ccccc4n3)C(=O)C2=CN1CC(C)C (configuration not stated) | x | 80[inhibitor] | x | n | n | n | n | n
CCOc1cc(CNCCc2ccc(S(N)(=O)=O)cc2)cc(Cl)c1OCc1ccccc1 | n | n | n | 206 | 36 | n | n | n
